Results published in ChEMBL document CHEMBL1765024, “Fluorescent cyclin-dependent kinase inhibitors block the proliferation of human breast cancer cells” (Bioorg Med Chem, 2011).
pIC50: −log10 of the molar value. Active and inactive are the calls of the source. No cut-off for these calls is given here.

Assays:
MDA-MB-231 [1] = experiment: Antiproliferative activity against estrogen receptor-deficient human MDA-MB-231 cells after 48 hrs by WST-1 assay; type: functional, cell-based; conditions: MDA-MB-231, 48 h
Procedure, shortened: (§1)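 Cells seeded at 3000/well in DMEM with 10% FBS and left 24 h. Compounds in DMSO were serially diluted in medium (1–100 µM) and added in triplicate. WST-1 was read 48 h after addition: 2–3 h incubation, absorbance at 450 nm with 630 nm reference. IC50 interpolated from log concentration versus fraction surviving; mean (SEM) of triplicate experiments.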

MCF7 [2] = experiment: Antiproliferative activity against human MCF7 cells expressing estrogen receptor after 48 hrs by WST-1 assay; type: functional, cell-based; conditions: MCF7, 48 h; procedure, shortened: as §1
MDA-MB-231 [3] = experiment: Induction of apoptosis in human MDA-MB-231 cells assessed as aberrant gross morphological changes at 10 uM after 48 hrs using propidium iodide staining by confocal microscopic analysis; type: functional, cell-based
MDA-MB-231 [4] = experiment: Cell cycle arrest in human MDA-MB-231 cells assessed as accumulation at G2/M phase at 5 to 10 uM after 24 hrs using propidium iodide staining by flow cytometry; type: functional, cell-based
Procedure, shortened: (§2)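 Asynchronous cells were treated with 5 or 10 µM compound or DMSO for 24 h (also 16 and 40 h). They were trypsinized, washed in PBS and fixed/permeabilized in 70% ethanol. Staining was with RNase and propidium iodide for 30 min in the dark at room temperature, followed by flow cytometry. Phase percentages are given minus DMSO control; mean of triplicates.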

MCF7 [5] = experiment: Induction of apoptosis in human MCF7 cells assessed as late apoptotic cells at 10 uM after 24 hrs using annexinV-propidium iodide staining by flow cytometry (reference value: 13.35%); type: functional
MDA-MB-231 [6] = experiment: Cell cycle arrest in human MDA-MB-231 cells assessed as accumulation at sup G1 phase at 5 to 10 uM after 24 hrs using propidium iodide staining by flow cytometry; type: functional, cell-based; procedure, shortened: as §2
MCF7 [7] = experiment: Induction of apoptosis in human MCF7 cells assessed as aberrant gross morphological changes at 10 uM after 48 hrs using propidium iodide staining by confocal microscopic analysis; type: functional, cell-based
MDA-MB-231 [8] = experiment: Cell cycle arrest in human MDA-MB-231 cells assessed as accumulation at G2/M phase at 5 to 10 uM after 16 to 40 hrs using propidium iodide staining by flow cytometry; type: functional, cell-based; procedure, shortened: as §2
MDA-MB-231 [9] = experiment: Induction of apoptosis in human MDA-MB-231 cells assessed as decrease in cell number at 10 uM after 48 hrs using propidium iodide staining by confocal microscopic analysis; type: functional, cell-based
MCF7 [10] = experiment: Cell cycle arrest in human MCF7 cells assessed as accumulation at G2/M phase at 5 to 10 uM after 16 to 40 hrs using propidium iodide staining by flow cytometry; type: functional, cell-based; procedure, shortened: as §2
MCF7 [11] = experiment: Cell cycle arrest in human MCF7 cells assessed as accumulation at G2/M phase at 5 to 10 uM after 24 hrs using propidium iodide staining by flow cytometry; type: functional, cell-based; procedure, shortened: as §2
[12] = target: T1, Cyclin-dependent kinase 5/CDK5 activator 1 (Homo sapiens) (UniProt Q00535+Q15078); conditions: at 0.1 µM
[13] = target: CDK3/cyclin E (Homo sapiens) (UniProt P24864+O96020+Q00526); experiment: Inhibition of human CDK3/cyclin E at 0.1 uM after 40 mins relative to control; type: protein-complex assay
Procedure, shortened: (§3)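 Radiometric screen at 100 nM compound against purified human CDK/cyclin (5–10 mU). Incubation 40 min at room temperature, stopped with phosphoric acid. Read by filtermat scintillation. Activity expressed as % of control, N = 2.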

MCF7 [14] = experiment: Induction of apoptosis in human MCF7 cells assessed as decrease in cell number at 10 uM after 48 hrs using propidium iodide staining by confocal microscopic analysis; type: functional, cell-based
MDA-MB-231 [15] = experiment: Induction of apoptosis in human MDA-MB-231 cells assessed as decrease in Bcl2 protein level at 10 uM after 48 hrs by Western blotting; type: functional, cell-based
Procedure, shortened: (§4)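 MDA-MB-231 cells were treated with vehicle or 10 µM compound for 48 h (and 72 h). Lysates were cleared and protein measured by BCA. Equal protein was run on 10% SDS–PAGE and transferred to PVDF, blocked in 5% milk overnight, and probed 2 h with anti-Bcl-2, Bax or PARP. HRP secondary was applied for 1 h, with ECL detection.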

MDA-MB-231 [16] = experiment: Induction of apoptosis in human MDA-MB-231 cells assessed as induction of PARP cleavage at 10 uM after 48 hrs by Western blotting; type: functional, cell-based; procedure, shortened: as §4
MCF7 [17] = experiment: Induction of apoptosis in human MCF7 cells assessed as necrotic cells at 10 uM after 24 hrs using annexinV-propidium iodide staining by flow cytometry (reference value: 12.09%); type: functional
[18] = target: Cyclin-dependent kinase 1/cyclin B1 (Homo sapiens) (UniProt P06493+P14635); conditions: at 0.1 µM
MCF7 [19] = experiment: Induction of apoptosis in human MCF7 cells assessed as viable cells at 10 uM after 24 hrs using annexinV-propidium iodide staining by flow cytometry (reference value: 70.32%); type: functional; conditions: MCF7, 24 h, read-out: Activity
MDA-MB-231 [20] = experiment: Induction of apoptosis in human MDA-MB-231 cells assessed as decrease in caspase 3 protein level at 10 uM after 48 hrs by Western blotting; type: functional, cell-based
MDA-MB-231 [21] = experiment: Induction of apoptosis in human MDA-MB-231 cells assessed as increase in Bax protein level at 10 uM after 48 hrs by Western blotting; type: functional, cell-based; procedure, shortened: as §4
[22] = target: Cyclin-dependent kinase 7/ cyclin H (Homo sapiens) (UniProt P51946+P50613); experiment: Inhibition of human CDK7/cyclinH/MAT1 at 0.1 uM after 40 mins relative to control; type: protein-complex assay; procedure, shortened: as §3
MDA-MB-231 [23] = experiment: Induction of apoptosis in human MDA-MB-231 cells assessed as decrease in caspase 7 protein level at 10 uM after 48 hrs by Western blotting; type: functional, cell-based
MCF7 [24] = experiment: Induction of apoptosis in human MCF7 cells assessed as early apoptotic cells at 10 uM after 24 hrs using annexinV-propidium iodide staining by flow cytometry (reference value: 4.24%); type: functional
MCF7 [25] = experiment: Cell cycle arrest in human MCF7 cells assessed as accumulation at sub G1 phase at 5 to 10 uM after 24 hrs using propidium iodide staining by flow cytometry; type: functional, cell-based; procedure, shortened: as §2
[26] = target: T1, Cyclin-dependent kinase 5/CDK5 activator 1 (Homo sapiens); conditions: at 0.1 µM; remark: listed apart in the source
[27] = target: CDK9/cyclin T1 (Homo sapiens) (UniProt O60563+P50750); experiment: Inhibition of at human CDK9/cyclin T1 at 0.1 uM after 40 mins relative to control; type: protein-complex assay; procedure, shortened: as §3
MCF7 [28] = experiment: Antiproliferative activity against human MCF7 cells expressing estrogen receptor at 100 uM after 48 hrs by WST-1 assay; type: functional, cell-based
Procedure, shortened: (§5)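 Cells seeded at 3000/well in DMEM with 10% FBS and left 24 h, then given compound from DMSO stock diluted in medium at 100 µM. Survival read by WST-1 48 h after addition: 2–3 h incubation, absorbance at 450 nm with 630 nm reference; triplicate experiments.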

MDA-MB-231 [29] = experiment: Induction of apoptosis in human MDA-MB-231 cells assessed as reduction of cdc2 phosphorylation at T161 catalytic site at 10 uM after 24 hrs by Western blot analysis; type: functional, cell-based
Procedure, shortened: (§6)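 MDA-MB-231 cells were treated with 10 µM compound for 1, 3, 6, 12 and 24 h and lysed. Equal protein was resolved by 10% SDS–PAGE and immunoblotted for phospho-cdc2 (T161, Y15), cdc2 and cyclin B, with actin as loading standard and ECL detection.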

MDA-MB-231 [30] = experiment: Induction of apoptosis in human MDA-MB-231 cells assessed as reduction of cdc2 phosphorylation at Y15 regulatory site at 10 uM after 24 hrs by Western blot analysis; type: functional, cell-based; procedure, shortened: as §6
MDA-MB-231 [31] = experiment: Antiproliferative activity against estrogen receptor-deficient human MDA-MB-231 cells at 100 uM after 48 hrs by WST-1 assay; type: functional, cell-based; procedure, shortened: as §5
[32] = Antiproliferative activity against human CL 10.3 cells expressing p-glycoprotein after 72 hrs by WST-1 assay; type: functional, cell-based
Procedure, shortened: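 MCF-7 and its P-glycoprotein-overexpressing MDR subline CL 10.3 were grown in DMEM with 10% heat-inactivated FBS. Compounds in DMSO were serially diluted in medium and given to cells for 72 h. Read-out was WST-1 reduction (450 nm, 630 nm reference). IC50 interpolated from log concentration versus fraction surviving; mean (SEM) of triplicates. Ratio is CL 10.3 IC50 over MCF-7 IC50.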

MDA-MB-231 [33] = experiment: Induction of apoptosis in human MDA-MB-231 cells assessed as increase in Bax protein level at 40 uM after 48 hrs by Western blotting; type: functional, cell-based
Procedure, shortened: (§7)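 Cells treated with vehicle or compound, then lysed in NP-40/Triton X-100 buffer with protease and phosphatase inhibitors. Lysate protein measured by BCA, and equal protein run on 10% SDS–PAGE and transferred to PVDF. Blocked overnight in 5% milk/TBST, primary antibody 2 h, HRP secondary 1 h, ECL detection.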

MDA-MB-231 [34] = experiment: Induction of apoptosis in human MDA-MB-231 cells assessed as decrease in caspase 7 protein level at 40 uM after 48 hrs by Western blotting; type: functional, cell-based; procedure, shortened: as §7
MDA-MB-231 [35] = experiment: Induction of apoptosis in human MDA-MB-231 cells assessed as decrease in Bcl2 protein level at 40 uM after 48 hrs by Western blotting; type: functional, cell-based; procedure, shortened: as §7
MDA-MB-231 [36] = experiment: Cell cycle arrest in human MDA-MB-231 cells assessed as accumulation at G2/M phase treated at 5 uM for 24 hrs measured after drug washout following 48 hrs growth recovery using propidium iodide staining by flow cytometry; type: functional, cell-based
Procedure, shortened: (§8)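 Exponentially growing cells exposed 24 h, then held a further 48 h in compound-free medium. Cells trypsinized, pelleted, PBS-washed, permeabilized in 70% ethanol, stained 30 min in the dark at room temperature with PI plus RNase, and analysed by flow cytometry. Phase percentages given after subtracting untreated control. Mean of triplicate experiments.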

MDA-MB-231 [37] = experiment: Cell cycle arrest in human MDA-MB-231 cells assessed as accumulation at G2/M phase treated at 10 uM for 24 hrs measured after drug washout following 48 hrs growth recovery using propidium iodide staining by flow cytometry; type: functional, cell-based; procedure, shortened: as §8
MDA-MB-231 [38] = experiment: Induction of apoptosis in human MDA-MB-231 cells assessed as decrease in caspase 3 protein level at 40 uM after 48 hrs by Western blotting; type: functional, cell-based; procedure, shortened: as §7

T1 sequence (Q00535 whole entry): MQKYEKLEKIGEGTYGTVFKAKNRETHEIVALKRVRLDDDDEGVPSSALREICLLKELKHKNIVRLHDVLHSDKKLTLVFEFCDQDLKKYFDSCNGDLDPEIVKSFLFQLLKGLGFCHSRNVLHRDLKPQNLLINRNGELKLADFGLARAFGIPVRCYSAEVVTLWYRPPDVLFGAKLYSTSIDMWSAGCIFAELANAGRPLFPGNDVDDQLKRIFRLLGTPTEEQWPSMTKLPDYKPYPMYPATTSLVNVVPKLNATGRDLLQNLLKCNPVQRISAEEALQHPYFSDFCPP
T1 sequence (Q15078 99-307 partner limits assumed): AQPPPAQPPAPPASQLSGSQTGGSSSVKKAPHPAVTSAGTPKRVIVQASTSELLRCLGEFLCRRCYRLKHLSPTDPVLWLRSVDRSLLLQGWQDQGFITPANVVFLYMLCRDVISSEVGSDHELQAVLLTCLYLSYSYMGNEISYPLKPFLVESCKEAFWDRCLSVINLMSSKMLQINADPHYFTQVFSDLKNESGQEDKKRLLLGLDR
Cyclin-dependent kinase 1/cyclin B1 (Homo sapiens), sequence (P06493 whole entry, looked up): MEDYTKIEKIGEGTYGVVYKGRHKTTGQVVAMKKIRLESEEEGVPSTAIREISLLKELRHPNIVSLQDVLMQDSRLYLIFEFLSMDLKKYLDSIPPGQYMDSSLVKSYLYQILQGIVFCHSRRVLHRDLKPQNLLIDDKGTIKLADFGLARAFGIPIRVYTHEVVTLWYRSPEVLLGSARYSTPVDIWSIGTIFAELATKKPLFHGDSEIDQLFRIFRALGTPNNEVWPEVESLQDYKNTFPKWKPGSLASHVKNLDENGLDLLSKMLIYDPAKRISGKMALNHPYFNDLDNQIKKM
Cyclin-dependent kinase 1/cyclin B1 (Homo sapiens), sequence (P14635 whole entry, looked up): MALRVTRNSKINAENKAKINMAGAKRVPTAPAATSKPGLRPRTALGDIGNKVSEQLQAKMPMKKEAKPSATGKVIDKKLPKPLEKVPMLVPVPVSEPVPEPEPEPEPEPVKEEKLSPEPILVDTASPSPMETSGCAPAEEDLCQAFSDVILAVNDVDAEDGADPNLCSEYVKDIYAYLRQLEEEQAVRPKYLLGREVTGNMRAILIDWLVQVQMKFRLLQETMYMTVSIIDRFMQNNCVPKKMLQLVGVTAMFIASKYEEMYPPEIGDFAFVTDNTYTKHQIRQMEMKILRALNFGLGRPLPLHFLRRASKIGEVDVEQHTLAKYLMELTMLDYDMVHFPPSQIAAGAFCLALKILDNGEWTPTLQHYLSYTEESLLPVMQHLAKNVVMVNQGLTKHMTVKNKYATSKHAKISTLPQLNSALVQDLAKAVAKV
CDK3/cyclin E (Homo sapiens), sequence (O96020 whole entry, looked up): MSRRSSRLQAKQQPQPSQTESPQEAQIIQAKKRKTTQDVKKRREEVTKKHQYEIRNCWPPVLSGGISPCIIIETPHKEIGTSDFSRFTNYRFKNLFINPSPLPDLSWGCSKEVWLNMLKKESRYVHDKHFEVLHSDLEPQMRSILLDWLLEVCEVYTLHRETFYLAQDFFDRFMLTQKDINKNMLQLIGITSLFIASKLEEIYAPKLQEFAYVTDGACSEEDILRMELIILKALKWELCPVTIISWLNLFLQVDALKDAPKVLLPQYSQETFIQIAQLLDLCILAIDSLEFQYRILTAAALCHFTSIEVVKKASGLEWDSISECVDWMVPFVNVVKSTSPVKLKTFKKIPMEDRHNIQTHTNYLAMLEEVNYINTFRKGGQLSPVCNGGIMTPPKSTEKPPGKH
CDK3/cyclin E (Homo sapiens), sequence (P24864 whole entry, looked up): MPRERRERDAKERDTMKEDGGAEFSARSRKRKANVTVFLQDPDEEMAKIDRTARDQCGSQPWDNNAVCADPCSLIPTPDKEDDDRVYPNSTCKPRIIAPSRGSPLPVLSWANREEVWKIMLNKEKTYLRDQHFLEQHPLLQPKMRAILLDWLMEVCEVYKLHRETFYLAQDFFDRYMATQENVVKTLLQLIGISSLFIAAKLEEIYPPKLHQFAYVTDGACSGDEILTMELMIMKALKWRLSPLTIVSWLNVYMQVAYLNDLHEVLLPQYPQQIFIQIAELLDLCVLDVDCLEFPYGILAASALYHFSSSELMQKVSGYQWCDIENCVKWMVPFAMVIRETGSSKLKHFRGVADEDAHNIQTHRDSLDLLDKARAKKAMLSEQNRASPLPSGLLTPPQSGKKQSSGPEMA
CDK3/cyclin E (Homo sapiens), sequence (Q00526 whole entry, looked up): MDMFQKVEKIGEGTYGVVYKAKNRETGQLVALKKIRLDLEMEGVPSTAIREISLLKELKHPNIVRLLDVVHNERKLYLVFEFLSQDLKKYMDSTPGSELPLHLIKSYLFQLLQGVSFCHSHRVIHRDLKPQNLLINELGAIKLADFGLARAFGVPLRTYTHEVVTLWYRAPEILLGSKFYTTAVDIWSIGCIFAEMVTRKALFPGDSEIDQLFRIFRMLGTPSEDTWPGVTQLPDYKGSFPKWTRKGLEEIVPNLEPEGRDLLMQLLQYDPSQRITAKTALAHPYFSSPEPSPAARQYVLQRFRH

SMILES: CN(C)c1cccc2c(S(=O)(=O)NCCN)cccc12 [DANSYL ETHYLENEDIAMINE]
- pIC50 (MDA-MB-231 [1]): < 4.00
- pIC50 (MCF7 [2]): < 4.00

SMILES: CC[C@H](CO)Nc1nc(Nc2ccc(C(=O)NCCNS(=O)(=O)c3cccc4c(N(C)C)cccc34)c(Cl)c2)c2ncn(C(C)C)c2n1
- Activity (MDA-MB-231 [3]): Active
- Activity (MDA-MB-231 [4]): Active
- Activity (MCF7 [5]): 16.74%
- Activity (MDA-MB-231 [6]): Active
- Activity (MCF7 [7]): Active
- Activity (MDA-MB-231 [8]): Active
- Activity (MDA-MB-231 [9]): Active
- Activity (MCF7 [10]): Active
- Activity (MCF7 [11]): Active
- inhibition [12]: 67%
- inhibition [13]: 40%
- Activity (MCF7 [14]): Active
- Activity (MDA-MB-231 [15]): Active
- Activity (MDA-MB-231 [16]): Active
- Activity (MCF7 [17]): 22.14%
- inhibition [18]: 16%
- pIC50 (MDA-MB-231 [1]): 5.31
- viability at 10 µM (MCF7 [19]): 52.3%
- Activity (MDA-MB-231 [20]): Active
- Activity (MDA-MB-231 [21]): Active
- inhibition [22]: 57%
- Activity (MDA-MB-231 [23]): Active
- Activity (MCF7 [24]): 8.87%
- pIC50 (MCF7 [2]): 4.72
- Activity (MCF7 [25]): Active
- inhibition [26]: 76%
- inhibition [27]: 44%

SMILES: CC(C)[C@H](CO)Nc1nc(Nc2ccc(C(=O)O)c(Cl)c2)c2ncn(C(C)C)c2n1 [PURVALANOL B]
- inhibition [12]: 97%
- inhibition [13]: 89%
- inhibition [18]: 78%
- pIC50 (MDA-MB-231 [1]): < 4.00
- inhibition [22]: 66%
- Activity (MCF7 [28]): inactive
- Activity (MDA-MB-231 [29]): inactive
- Activity (MDA-MB-231 [30]): inactive
- Activity (MDA-MB-231 [31]): inactive
- pIC50 (MCF7 [2]): < 4.00
- inhibition [26]: 97%
- inhibition [27]: 22%

SMILES: CC(=O)O[C@H]1C(=O)[C@@]2(C)[C@H]([C@H](OC(=O)c3ccccc3)[C@]3(O)C[C@H](OC(=O)[C@H](O)[C@@H](NC(=O)c4ccccc4)c4ccccc4)C(C)=C1C3(C)C)[C@]1(OC(C)=O)CO[C@@H]1C[C@@H]2O [PACLITAXEL]
- pIC50 [32]: < 4.30

SMILES: CC[C@H](CO)Nc1nc(NCc2ccccc2)c2ncn(C(C)C)c2n1 [SELICICLIB]
- Activity (MDA-MB-231 [33]): inactive
- Activity (MCF7 [5]): 13.2%
- Activity (MCF7 [17]): 6.56%
- pIC50 (MDA-MB-231 [1]): 4.26
- viability at 10 µM (MCF7 [19]): 73.1%
- Activity (MDA-MB-231 [34]): inactive
- Activity (MDA-MB-231 [35]): inactive
- inhibition [22]: 26%
- Activity (MDA-MB-231 [36]): inactive
- Activity (MCF7 [24]): 7.13%
- Activity (MDA-MB-231 [37]): inactive
- Activity (MDA-MB-231 [38]): inactive
- inhibition [27]: 19%
